Screening data as filed in PubChem BioAssay.
dFosB activator: activators of delta FosB homodimer, primary screen, biochemical, fluorescence polarization, TAMRA-CDK5 oligo, single point; AID 493131, 2011; 340,000 tested, 0.99% active; purified delta FosB; percent of positive-control signal above neutral wells; activation, % at 25 µM;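 active = mean activation above about 17%, with every replicate also reaching it, limit read from the data, passing the limit was not always enough; inconclusive = only one of the two conditions met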
CAL PDZ FP-1: CAL PDZ peptide-binding inhibitors, primary screen, biochemical, fluorescence polarization, Cer-tagged CAL PDZ, HTS | AID 504414, 2011 | purified CAL PDZ, TMR-peptide fluorescence polarization, 1 h | 330,000 tested, 0.02% active | Golgi-associated PDZ and coiled-coil motif-containing protein (Homo sapiens), Q9HD26 | inhibition, % at 20 µM;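 active = highest replicate inhibition of at least 40%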
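System: purified tagged CAL PDZ domain construct (CerCALP). Schedule: 1 h incubation at room temperature before polarization reading. Medium: 25 mM sodium phosphate pH 7.4, 150 mM NaCl, TCEP, IgG, Thesit. Read-out: percent inhibition from loss of millipolarization. Measured by: FP readout, S and P plane fluorescence. Probe or stimulus: fluorescent TMR peptide probe.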
CAL PDZ FP-2: untagged CAL PDZ binding inhibitors, primary screen, biochemical, fluorescence polarization, HTS; purified CAL PDZ, TMR-peptide fluorescence polarization, 1 h; inhibition, % at 24.9 µM; 300,000 tested, 0.92% active;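 active = mean inhibition of at least 30% with at least half of replicates also reaching 30%; inconclusive = no clear call, values can overlap the other calls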
DYRK1A inh: rat Dyrk1A kinase inhibitors, primary screen, biochemical, single point, plate reader | Dual specificity tyrosine-phosphorylation-regulated kinase 1A (Rattus norvegicus), Q63470 | ADP-Glo luminescence, NFATc1 peptide | inhibition, % at 12.5 µM | 310,000 tested, 0.43% active; in the data active = inhibition above about 50%
CDK5 p35 inh: inhibitors of human CDK5/p35 kinase, primary screen, biochemical, single concentration; AID 488839, 2010; Recombinant CDK5/p35, ADP-Glo luminescence, 60 min; 330,000 tested, 0.01% active; Cyclin-dependent kinase 5 (Homo sapiens) + Cyclin-dependent kinase 5 activator 1 (Homo …; inhibition, % at 10 µM;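 active = highest replicate inhibition of at least 50% and at least 75% of replicates reaching 50%; inconclusive = only one of the two criteria met; inactive = both criteria failed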
Rtt109 Vps75: inhibitors of C. albicans Rtt109/Vps75 HAT, primary screen, biochemical, ThioGlo CoA-SH fluorescence, plate reader. 330,000 tested, 0.16% active. purified Rtt109/Vps75, 4 h. Histone acetyltransferase RTT109 (Candida albicans (strain SC5314 / ATCC MYA-2876)), …. AID 540336, 2011. inhibition, % at 34.9 µM;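 active = inhibition of at least 50% in every replicate; inconclusive = best replicate reaches 50% inhibition but some replicates fall short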
Target sequence (Q5AAJ8 whole entry, looked up): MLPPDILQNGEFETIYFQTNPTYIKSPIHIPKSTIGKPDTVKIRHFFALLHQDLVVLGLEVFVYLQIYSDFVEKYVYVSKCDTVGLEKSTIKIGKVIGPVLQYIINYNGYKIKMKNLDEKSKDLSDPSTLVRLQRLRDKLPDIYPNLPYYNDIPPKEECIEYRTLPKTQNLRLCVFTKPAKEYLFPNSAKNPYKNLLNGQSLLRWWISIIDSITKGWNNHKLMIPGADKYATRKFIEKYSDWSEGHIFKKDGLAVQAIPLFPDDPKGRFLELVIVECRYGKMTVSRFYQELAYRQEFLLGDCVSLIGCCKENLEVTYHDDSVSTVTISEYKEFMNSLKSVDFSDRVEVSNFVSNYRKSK
Of the large screens only hits and unclear results are named; the others gave an inactive call. An excerpt weighted towards active compounds, which were near 2.2% of everything screened.

O=C(Nc1ccc(F)cc1)c1cc(Cl)sc1Cl	CAL PDZ FP-2 87.2
COc1ccc(N(CC(=O)NCCc2ccc(OC)c(OC)c2)S(=O)(=O)c2c(C)noc2C)cc1	CAL PDZ FP-2 73
Cc1cccc(Nc2nc(N)c([N+](=O)[O-])c(N3CC(C)OC(C)C3)n2)c1 (stereo not given)	none
Cc1ccc(-n2c(O)c(C=NCc3ccccn3)c3ccccc3c2=O)cc1C	Rtt109 Vps75 62
CCOc1ccc(NC(=O)Cn2nnc(C(=O)NCCc3ccc(OC)c(OC)c3)c2N)cc1	dFosB activator 32.3
CCOC(=O)c1cnc(SCCc2ccccc2)nc1N	none
O=c1c2ccccc2c(C=NCc2ccccn2)c(O)n1-c1ccccc1	none
OCCNc1ncnc2c1sc1nc(N3CCOCC3)c3c(c12)CCC3	none
O=C(CN1C(=O)NC2(CCc3ccccc32)C1=O)c1ccc(F)c(F)c1 (stereo not given)	none
O=C(COc1ccc(Br)cc1)Nc1ccc(NC(=O)c2ccccc2)cc1	dFosB activator 25
COCCNC(=O)/C(C#N)=C/c1c(N2CCN(c3ccccc3)CC2)nc2ccccn2c1=O	CAL PDZ FP-2 57.2
CCN(CC)S(=O)(=O)c1ccc(N/N=C/c2cc(OC)c(OC)cc2OC)nc1	none
COCCN1Cc2cccc(C(=O)Nc3ccc(-c4nc5ccccc5[nH]4)cc3)c2C1=O	Rtt109 Vps75 55
CCc1ccc(NC(=O)CCC(=O)Nc2nnc(C(F)(F)F)s2)cc1	none (no result: DYRK1A inh, CDK5 p35 inh)
COc1ccc(-c2[nH]ncc2CNC(C)CCn2cccn2)cc1F (stereo not given)	CAL PDZ FP-2 51
CCN(CC)C(=O)C(=O)N/N=C/c1ccc(C(=O)O)cc1	none
O=C(NCc1cccc(F)c1)C1CCC(=O)N(C2CCCC2)C1 (stereo not given)	CAL PDZ FP-2 84
Cc1ccc(S(=O)(=O)O/N=C2\CCCc3ccccc32)cc1	none
O=c1[nH]c(CSc2nc3ccccc3s2)nc2ccccc12	none
Cc1cc(C)c(S(=O)(=O)/N=C2\C=C(NS(=O)(=O)c3ccccc3)C(=O)c3ccccc32)c(C)c1	none
O=C(CSc1nc2ccc(N3CCOCC3)cc2c(=O)n1CCc1ccccc1)NCC1CCCO1 (stereo not given)	CAL PDZ FP-2 68
COC1C(CO)OC(n2c3c(Cl)cccc3c3c4c(c5c6cccc(Cl)c6[nH]c5c32)C(=O)NC4=O)C(O)C1O (stereo not given)	none
O=C(NCCCN1CCOCC1)c1cccc(S(=O)(=O)Nc2cc(Cl)ccc2Cl)c1	CAL PDZ FP-2 38 (no result: Rtt109 Vps75)
O=c1cc[nH]c2cc(Cl)ccc12	none
CC(Cc1ccccc1)NC(=S)CN1CCCC1=S (stereo not given)	none (no result: DYRK1A inh)
Cc1ccc(C(=O)NCCC2=CCCCC2)cc1S(=O)(=O)N1CCCCC1	none
CC1(C)CC(=O)C(N=Nc2cc3c(cc2[N+](=O)[O-])OCCO3)=C(O)C1	none
COc1ccccc1C(CNC(=O)c1ccc(S(=O)(=O)NCc2ccco2)cc1)N(C)C (stereo not given)	none
CC(CN1CCN(C)CC1)OC(=O)c1cccc(Cl)c1 (stereo not given)	CAL PDZ FP-2 157 (no result: CAL PDZ FP-1)
O=C1C(Cl)=C(N2CCCCCC2)C(=O)N1c1ccccc1Cl	none
O=C(CCCN1C(=O)c2ccccc2C1=O)NCCCn1ccnc1	CAL PDZ FP-2 49.5
COc1cc(Cl)c(C)cc1NC(=O)COc1ccccc1[N+](=O)[O-]	none
O=C(Nc1ccccc1)C1=C(c2ccccc2)S(=O)(=O)CCS1(=O)=O	CAL PDZ FP-2 34.4
COc1ccc(Cl)cc1NC(=O)c1nnn(CC(=O)Nc2ccc(C)c(C)c2)c1N	dFosB activator 125.0 (no result: CAL PDZ FP-2)
CC(CNC(=O)CCS(=O)(=O)c1cc2c(cc1Cl)NC(=O)CO2)c1ccccc1 (stereo not given)	none
C=CCOC(=O)C1=C(C)NC(C)=C(C(=O)OCC=C)C1c1ccc(C)o1	none
